ChEMBL document CHEMBL1152669, “New R/S-3,4-dihydro-2,2-dimethyl-2H-1-benzopyrans as K(ATP) channel openers: modulation of the 4-position” (Bioorg Med Chem, 2009)
The source made the active and inactive calls. The calls are words filed in the database; no cut-off is given here.

What was measured:
Rattus norvegicus [1] = species on record: Rattus norvegicus; experiment: Channel opening activity at KATP channel in Wistar rat pancreatic islets assessed as glucose-induced residual insulin secretion at 10 uM after 90 mins by radioimmunology
In short: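 Islets from adult fed rats, groups of 10, preincubated 30 min at 37 °C in bicarbonate salt medium with 2.8 mM glucose, 0.5% dialyzed albumin, O2/CO2 gassed. Then incubated 90 min at 37 °C with 16.7 mM glucose plus drug. Insulin by radioimmunoassay against rat insulin standard; expressed as % of drug-free 16.7 mM glucose control; mean ± SEM (n).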

[2] = Channel opening activity at KATP channel in Wistar rat endothelium-denuded aortic ring assessed as relaxation of KCl-induced contraction; assay type: tissue-based; details: Aorta
In short: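 Thoracic aortic rings (3–4 mm, endothelium-free) from adult fed rats, 37 °C, O2/CO2 95/5 gassed; isometric tension. After 60 min equilibration, contracted with 30 mM KCl; once stable, drug added cumulatively to maximal relaxation or 300 µM. Relaxation as % of KCl contraction; EC50 (50% inhibition of plateau) from dose–response curves; mean ± SEM (n).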

Rattus norvegicus [3] = species on record: Rattus norvegicus; experiment: Channel opening activity at KATP channel in Wistar rat pancreatic islets assessed as glucose-induced residual insulin secretion at 1 uM after 90 mins by radioimmunology
Rattus norvegicus [4] = species on record: Rattus norvegicus; experiment: Channel opening activity at KATP channel in Wistar rat pancreatic islets assessed as increase in rubidium outflow at 10 uM by scintillation counting in presence of glibenclamide
In short: (§1)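 Groups of 100 islets from adult fed rats loaded 60 min at 37 °C with 86Rb in bicarbonate medium with 16.7 mM glucose and 0.5% albumin, washed three times, then perifused at 1.0 mL/min. Effluent collected in 1-min fractions from min 31 to 90, counted by scintillation along with final islet content. Output as fractional outflow rate (% of islet content per min). Glibenclamide 10 µM used as KATP blocker.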

Rattus norvegicus [5] = species on record: Rattus norvegicus; experiment: Channel opening activity at KATP channel in Wistar rat pancreatic islets assessed as increase in rubidium outflow at 10 uM by scintillation counting; in short: as §1

Row | Compound | Activity (Rattus norvegicus [1]) [%] | EC50 [2] [nM] | Activity (Rattus norvegicus [3]) [%] | Activity (Rattus norvegicus [4]) | Activity (Rattus norvegicus [5])
1 | CC1(C)CC(NC(=S)Nc2cccc(C#N)c2)c2cc(Cl)ccc2O1 (stereo unspecified) | 15.8 | 600 | 66.2 | – | –
2 | CC1(C)CC(NC(=S)Nc2ccc(C#N)cc2)c2cc(Cl)ccc2O1 (stereo unspecified) | 10.6 | > 10000 | 47.8 | – | –
3 | CC1(C)CC(NC(=S)Nc2cccc([N+](=O)[O-])c2)c2cc(Cl)ccc2O1 (stereo unspecified) | 14.4 | > 3000 | 64.3 | – | –
4 | CC1=Nc2ccc(Cl)cc2S(=O)(=O)N1 | 73.9 | – | 87.5 | – | –
5 | CC(N/C(=N\C#N)Nc1ccncc1)C(C)(C)C (racemic) [PINACIDIL ANHYDROUS] | – | 350 | – | – | –
6 | CS/C(=N\c1ccc(Cl)cc1)NC1CC(C)(C)Oc2ccc(Br)cc21 (stereo unspecified) | 40.8 | > 10000 | 89.4 | – | –
7 | CC1(C)CC(NC(=S)Nc2ccc([N+](=O)[O-])cc2)c2cc(Br)ccc2O1 (stereo unspecified) | 13.5 | > 10000 | 61.3 | inactive | Active
8 | CC1(C)CC(NC(=S)Nc2ccc([N+](=O)[O-])cc2)c2cc(Cl)ccc2O1 (stereo unspecified) | 10.3 | > 10000 | 67.3 | – | –
9 | CC1(C)CC(NC(=S)Nc2ccsc2)c2cc(Br)ccc2O1 (stereo unspecified) | 44 | > 10000 | – | – | –
10 | CC1(C)CC(NC(=S)Nc2cccc([N+](=O)[O-])c2)c2cc(F)ccc2O1 (stereo unspecified) | 11.5 | > 3000 | 76.1 | – | –
11 | CC1(C)CC(N/C(=N/C#N)Nc2ccc(Cl)cc2)c2cc(Br)ccc2O1 (stereo unspecified) | 42.7 | 11400 | 95.8 | – | –
12 | CC1(C)CC(NC(=S)Nc2cccc(C#N)c2)c2cc(F)ccc2O1 (stereo unspecified) | 16.1 | 2600 | 80 | – | –
13 | CC1(C)CC(NC(=S)Nc2cccc([N+](=O)[O-])c2)c2cc(Br)ccc2O1 (stereo unspecified) | 13.5 | > 10000 | 64.3 | – | –
14 | CS/C(=N\c1cccc(C#N)c1)NC1CC(C)(C)Oc2ccc(Br)cc21 (stereo unspecified) | 37.7 | > 30000 | 93.7 | – | –
15 | CC1(C)CC(NC(=S)Nc2cccnc2)c2cc(F)ccc2O1 (stereo unspecified) | 62.1 | 6600 | – | – | –
16 | CC1(C)CC(NC(=S)Nc2cccc(C#N)c2)c2cc(Br)ccc2O1 (stereo unspecified) | 14.2 | 640 | 65.5 | – | –
17 | CC1(C)CC(NC(=S)Nc2cccnc2)c2cc(Br)ccc2O1 (stereo unspecified) | 44.3 | 3700 | – | – | –

Results, then the molecule that gave them:

Row | Activity (Rattus norvegicus [1]) [%] | EC50 [2] [nM] | Activity (Rattus norvegicus [3]) [%] | Activity (Rattus norvegicus [4]) | Activity (Rattus norvegicus [5]) | Compound
18 | 45.3 | 5200 | 90.5 | – | – | CC1(C)CC(N/C(=N/C#N)Nc2cccc(C#N)c2)c2cc(Br)ccc2O1 (stereo unspecified)
19 | 10.7 | > 3000 | 74.3 | – | – | CC1(C)CC(NC(=S)Nc2ccc([N+](=O)[O-])cc2)c2cc(F)ccc2O1 (stereo unspecified)
20 | 94.4 | 130 | 95.3 | – | – | CC1(C)Oc2ccc(C#N)cc2C(N2CCCC2=O)C1O (racemic) [CROMAKALIM]
21 | 12 | > 3000 | 64.7 | – | – | CC1(C)CC(NC(=S)Nc2ccc(C#N)cc2)c2cc(F)ccc2O1 (stereo unspecified)
22 | 11.7 | > 10000 | 57.5 | – | – | CC1(C)CC(NC(=S)Nc2ccc(C#N)cc2)c2cc(Br)ccc2O1 (stereo unspecified)
23 | 51.9 | > 3000 | – | – | – | CC1(C)CC(NC(=S)Nc2ccsc2)c2cc(Cl)ccc2O1 (stereo unspecified)
24 | 50.2 | 2800 | – | – | – | CC1(C)CC(NC(=S)Nc2cccnc2)c2cc(Cl)ccc2O1 (stereo unspecified)
